Fewer inactive variants are shown than the library holds.
B1: tRNA (parent)
chain: GUUCCGUUGGCGUAAUGGUAACGCGUCUCCCUCCUAAGGAGAAGACUGCGGGUUCGAGUCCCGUACGGAACG

Variants of: B1
Experiment: yeast fitness relative to wild type (ratio to wild type); higher = fitter; tRNA-Arg(CCU), competitive growth, 37 C, YPD
Method in brief: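 A pool of Saccharomyces cerevisiae strains, each with a tRNA-Arg(CCU) gene variant at the native genomic locus, was competed in YPD at 37°C for 24 hours across six parallel replicates. The variants had been chemically synthesised at a 3% per-site mutation rate over 69 sites, and gene amplicons before and after competition were read by 100-nucleotide paired-end sequencing. Darwinian fitness relative to wild type rested on changes in genotype frequencies. Genotypes required ≥ 100 starting reads, and estimates < 0.5 were set to 0.5.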

First: GUUCCGUUGGCGUAAUGGUAACGCGUCUCCCUCCUAUGGAGAAGACUGCGGGUUCGAGUCACGUACCGAACG
Second: GUUCCGUUGGCGUAAUGGUAACGCGUCUCCCUCCUAUGGAGAAGACUGCGGGUUCGAGUCCCGUGAGGAACG
The yeast fitness of the first is higher: 0.507 for the first, at most 0.5 for the second.

First: GUUCCGUUGGCGUAAUGGUAACGCGUCUCCCUCCUAUGGAGAAGACUGUGGGUUCGAGUCCCGCACGGAACG
Second: GUUCCGUUGGCGUAAUGGUAACGCGUCUCCCUCCUAGGGAGAAGACUGCGGGUCCGAGUCCCGUUCGGAACG
The yeast fitness of the first is higher: 0.545 for the first, at most 0.5 for the second.

First: GUUCCGUUGGCGUAAUGGUAACGCGUCUCCCUCCUAUGGAGAAGACUGAGGGUUCGAGUCCCGUAUGGAACG
Second: GUUCCGUUGGCGUAAUGGUAACGCGUCUCCCUCCUAUGGCGAAGACUGCGGGUUCGAGUCCCGUACGGAACG
The yeast fitness of the first is lower: at most 0.5 for the first, 0.776 for the second.

Compared with GUUCCGUUGGCGUAAUGGUAACGCGUCUCCCUCCUAUGGUGAAGACUGCGGGUUCGAGUCCCGUACGGAACG, GUUCCGUUGGCGUAAUGGUAACGCGUCUCCCUCCUAUGGAGAAGACUGCGGGUUCGCGUCCCGUACGGAACG is lower in yeast fitness: 0.72 for the first, 0.578 for the second.

Going from GUUCCGUUGGCGUAAUGGUAACGCGUCUCCCUCCUAUGGAGAAGACUGCGGGUUCGGGUCCCGUACGGAACG to GUUCCGUUGGCGUAAUGGUAACGCGUCUCCCUCCUAUGGAGAAGCAUGCGGGUUCGAGUCCCGUACGGAACG, the yeast fitness falls from 0.648 to 0.598.

First: GUUCCGUUGGCGUAAUGGUAACGCGUCUCCCUCCUAUGGAGAAGACUGCGGGUUCGAGUCUCGUACGGAACG
Second: GUUCCGUUGGCGUAAUGGUAACGCGUCUCCCUCCUAUGGAGAAGACUGCGGGUUCGAGUUCGGAACGGUACG
The yeast fitness of the first is higher: 0.771 for the first, at most 0.5 for the second.

GUUCCGUUGGCGUAAUGGUAACGCGUCUCCCUCCUAUGGAGCAGACUGCGGGUUCGAGUCCCGUACGGCACG and GUUCCGUUGGCGUAAUGGUAACGCGUCUCCCUCCUAUGGAGCAGACUCCGGGUUCGAGUCCCGUACGGAUCG cannot be ordered by yeast fitness: at most 0.5 for the first, at most 0.5 for the second.

GUUCCGUUGGCGUAAUGGUAACGCGUCUCCCUCCUAUGGAGAAGUCUGCGGGUUCGAGUCCCGUGCGGAACG and GUUCCGUUGGCGUAAUGGUAACGCGUCUCCCUCCUAUCGAGAAGACUGCGGGUUCGAGUCCCGUCCGGAACG cannot be ordered by yeast fitness: at most 0.5 for the first, at most 0.5 for the second.

Compared with GUUCCGUUGGCGUAAUGGUAACGCGUCUCCCUCCUAUCGAGAAGACUGCGGGUUCGAGUCUCGUACGGAACG, GUUCCGUUGGCGUAAUGGUAACGCGUCUCCCUCCUAUGGAGCAGACUGCGGGUUCGAGUCCCGUACGGAACG is higher in yeast fitness: at most 0.5 for the first, 0.698 for the second.

Compared with GUUCCGUUGGCGUAAUGGUAACGCGUCUCCCUCCUAUGGAGGAGACUGCGGGUUCGAGUCCCGUACGGAACG, GUUCCGUUGGCGUAAUGGUAACGCGUCUCCCUCCUAGGGAGAAGACUGCGGGUCCGAGUCCCGUACGGAACG is higher in yeast fitness: 0.588 for the first, 0.674 for the second.

Going from GUUCCGUUGGCGUAAUGGUAACGCGUCUCCCUCCUAGGGAGAAGACUGCGGGUACGAGUCCCGUACGGAACG to GUUCCGUUGGCGUAAUGGUAACGCGUCUCCCUCCUAUGGAGAAGACUGCGGGUUCGAGUCCCGUAUGGAACG, the yeast fitness rises from at most 0.5 to 0.627.

First: GUUCCGUUGGCGUAAUGGUAACGCGUCUCCCUCCUAUGGAGAAGACUGCGGGUUUGAGUCCCGUUCGGAACG
Second: GUUCCGUUGGCGUAAUGGUAACGCGUCUCCCUCCUAUGGAGAAGACUGCGGGUUCGAGUCCCGUGCGGAACG
The yeast fitness of the first is lower: at most 0.5 for the first, 0.651 for the second.

Compared with GUUCCGUUGGCGUAAUGGUAACGCGUCUCCCUCCUAUGGAGAAGAAUGCGGGUUCGAGUCCCGUACGGAACG, GUUCCGUUGGCGUAAUGGUAACGCGUCUCCCUCCUAUGGAGAAGACUGCGGGUUCGUGUCCCGUCCGAAACG is lower in yeast fitness: 0.816 for the first, 0.561 for the second.

Going from GUUCCGUUGGCGUAAUGGUAACGCGUCUCCCUCCUAUGGAGUAGACUGCGGGUUCGAGUCCCGUCCGGAACG to GUUCCGUUGGCGUAAUGGUAACGCGUCUCCCUCCUAUGGAGAAGUCUGCGGGUUCGAGUCCCGUACGGAACG, the yeast fitness rises from at most 0.5 to 0.64.

First: GUUCCGUUGGCGUAAUGGUAACGCGUCUCCCUCCUAUGGAGAAGUCUGCGGGUUCGAGUCCCGUACGUAACG
Second: GUUCCGUUGGCGUAAUGGUAACGCGUCUCCCUCCUAUCGAGAAGACUGCGGGUUCGAGUCCCGUACGGAACG
The yeast fitness of the first is lower: at most 0.5 for the first, 0.557 for the second.

Going from GUUCCGUUGGCGUAAUGGUAACGCGUCUCCCUCCUAUGGAGAAGACUGCGGGUUCGAGUCCAGUACGGAACG to GUUCCGUUGGCGUAAUGGUAACGCGUCUCCCUCCUAUCGAGAAGACUGCGGGUUCGAGUCCCAUACGGAACG, the yeast fitness falls from 0.523 to at most 0.5.

Compared with GUUCCGUUGGCGUAAUGGUAACGCGUCUCCCUCCUAUGGAGAAGACUGUGGGUUCGAGUCCCGUACGGAACG, GUUCCGUUGGCGUAAUGGUAACGCGUCUCCCUCCUAUGGCGAAGACUGCGCGUUCGAGUCCCGUAAGGAACG is lower in yeast fitness: 0.68 for the first, at most 0.5 for the second.

Compared with GUUCCGUUGGCGUAAUGGUAACGCGUCUCCCUCCUAGGGAGAAGACUGCGGGCUCGAGUCCCGUACGGAACG, GUUCCGUUGGCGUAAUGGUAACGCGUCUCCCUCCUAGGGAGAAGACUGCGGGGUCGAGUCCCGUACGGAACG is lower in yeast fitness: 0.553 for the first, at most 0.5 for the second.

First: GUUCCGUUGGCGUAAUGGUAACGCGUCUCCCUCCUAUGCAGAAGACUACGGGGUCGAGUCCCGUACGGAACG
Second: GUUCCGUUGGCGUAAUGGUAACGCGUCUCCCUCCUAGGGAGAAGACUGCGGGUUCGAGGCCCGUACGGAACG
The yeast fitness of the first is lower: at most 0.5 for the first, 0.75 for the second.

Reference: the RNAGym collection of RNA variant scans (doi:10.1126/science.aae0568)
